H69AR growth 86K: growth inhibitors of human H69AR lung tumor cells. H69AR lung tumor viability, ATP luminescence, 72 h; active compounds read low. AID 598. viability, % at 10 µM. actives 6% (n = 85,000);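 active means viability at or below 40%; inactive means viability above 40%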;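 further: multidrug resistant small cell line overexpressing MRP-1 efflux transporter; 100% = mean luminescence of untreated control wells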
HUVEC inhibit: human endothelial cell proliferation inhibition | actives 1.1% (n = 86,000) | HUVEC proliferation, CellTiter-Glo luminescence, 72 h; active compounds read low | viability, % at 10 µM (by protocol);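 active means viability at or below 30%; inactive means viability above 30%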;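 further: 100% = median luminescence of DMSO-only cell control wells on each plate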
Lung fibro prol: blocks proliferation of human lung fibroblasts. LL 47 human lung fibroblast viability, ATP luminescence; active compounds read low. viability, % at 10 µM. actives 1.1% (n = 85,000). AID 719;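 active means viability at or below 50% in the single dose screen; inactive means viability above 50%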;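 further: compound exposure lasted 72 h before the ATP readout; 100% = median luminescence of untreated cell-only wells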
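Test system: LL 47 human lung fibroblasts; Quantity: 1,150 cells/well; Buffer or medium: IMEM plus 15% FBS; Dosing: tenfold compound dosing solution, DMSO at 0.1%; Timing: overnight cell rest, 72 h compound treatment at 37 °C; Detection: ATP-based CellTiter-Glo luminescent readout; Read-out basis: viability percentage against median untreated-cell control; Controls: cell-only wells, no compound.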
HCT116 bCat-KO: beta-catenin-lacking colon tumor cell growth suppression. HCT116 beta-catenin knockout viability, CellTiter-Glo, 60 h; active compounds read low. actives 1.5% (n = 140,000). viability, % at 10 µM. AID 818;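 active means viability at or under a set limit, the compound median less 4 SD, cut at about 6% in these data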;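 further: 0% = Hyamine 1622 control at 20 µM and 100% = untreated cell control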
PTEN del growth: growth suppressors of cells with PTEN tumor suppressor deletion; actives 1.2% (n = 140,000); viability, % at 10 µM; HCT116 PTEN-null viability, CellTiter-Glo, 60 h; active compounds read low;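 active means viability at or below a set limit, 4 SD under the median of all tested compounds, cut at about 3.7% in these data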;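 further: PTEN knockout HCT116 line with beta catenin targeted HCT116 as companion control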
* marks the source's active call; other numbers are inactive results. Shown is part of a subset that was picked to be rich in hits.

N#Cc1nc(-c2cccc3ccccc23)oc1NCCN1CCCCC1 was read as H69AR growth 86K 12.6*, HUVEC inhibit 5.1*, Lung fibro prol 52.9, HCT116 bCat-KO 56.7 and PTEN del growth 47.4.
`CCCOc1ccc(C2c3c(oc4ccccc4c3=O)C(=O)N2CCCN2CCOCC2)cc1` (configuration not stated) gave HCT116 bCat-KO 85.1 and PTEN del growth 90.1.
Screening CC12CC(c3ccccc3O1)N(C(=O)c1ccco1)C(=S)N2c1ccc(F)cc1 (configuration not stated) returned H69AR growth 86K 6.4*, HUVEC inhibit 59.6, Lung fibro prol 87.5, HCT116 bCat-KO 65.6 and PTEN del growth 54.9.
For O=C1CSC(=S)N1c1cccnc1 the results were H69AR growth 86K 101.3, HUVEC inhibit 94.2, Lung fibro prol 102.7, HCT116 bCat-KO 110.2 and PTEN del growth 99.8.
For CCOc1cc(/C=N/NC(=O)CSc2nncn2C)ccc1OCc1cccc(C)c1 the results were HCT116 bCat-KO 96.0 and PTEN del growth 94.9.
CC(C)OC(=O)c1c(NC(=O)CCn2nnc3ccccc32)sc2c1CCCC2 was read as H69AR growth 86K 92.7, HUVEC inhibit 99.5, HCT116 bCat-KO 89.6 and PTEN del growth 98.9.
`CCOP(=O)(OCC)C(NC(=O)Nc1ccc(Cl)cc1)C(=O)N(CC)CC` (configuration not stated) gave HCT116 bCat-KO 91.5 and PTEN del growth 87.0.
Screening Cc1ccc(NC(=O)Cc2nc(CSc3nnc(-c4ccc5c(c4)OCO5)o3)cs2)cc1 returned H69AR growth 86K 83.5, HUVEC inhibit 82.2, Lung fibro prol 95.1, HCT116 bCat-KO 74.0 and PTEN del growth 86.3.
CC(C)C(=O)Nc1ccc(S(=O)(=O)Nc2nccc(/C=C/c3ccccc3)n2)cc1 was read as HCT116 bCat-KO 92.7 and PTEN del growth 103.3.
Screening Cn1c(=O)c(C(=O)Nc2cnccn2)c(O)c2ccccc21 returned H69AR growth 86K 0.6*, HUVEC inhibit 97.8 and Lung fibro prol 104.0.
For COc1cc2cc(/C=C/C(=O)c3ccco3)c(Cl)nc2cc1OC the results were H69AR growth 86K 7.9*, HUVEC inhibit 68.1, Lung fibro prol 86.0, HCT116 bCat-KO 17.9 and PTEN del growth 7.6.
Screening COc1ccc(OC)c(C(=O)CSc2nccc(-c3ccc(Br)cc3)n2)c1 returned HCT116 bCat-KO 87.2 and PTEN del growth 84.0.
For Cc1ccc(-c2cc(C(=O)Nc3nn[nH]n3)c3ccccc3n2)cc1 the results were HCT116 bCat-KO 100.7 and PTEN del growth 102.1.
Screening COc1cccc(N2CCN(C(=O)c3[nH]c(C)c(C(C)=O)c3C)CC2)c1 returned H69AR growth 86K 21.2*, HUVEC inhibit 44.3, Lung fibro prol 54.2, HCT116 bCat-KO 25.5 and PTEN del growth 26.2.
`COc1ccc(NC(=O)c2cnc3sccn3c2=O)cc1OC` gave H69AR growth 86K 91.1, HUVEC inhibit 102.5 and Lung fibro prol 105.7.
Screening O=C(NCCc1ccncc1)Nc1cccc(Cl)c1 returned H69AR growth 86K 106.3, HUVEC inhibit 80.6, Lung fibro prol 101.1, HCT116 bCat-KO 101.0 and PTEN del growth 104.4.
`CCOC(=O)c1sc(=NC(=O)c2ccc(S(=O)(=O)N3CCOCC3)cc2)n(C)c1C` gave H69AR growth 86K 83.9, HUVEC inhibit 94.3 and Lung fibro prol 102.6.
`CSc1ccccc1NC(=O)Nc1ccc(Cl)cc1` gave H69AR growth 86K 35.3*, HUVEC inhibit 46.7, Lung fibro prol 83.6, HCT116 bCat-KO 29.4 and PTEN del growth 19.7.
CC(C)=CC[N+]1(C)CCCCC1 was read as HCT116 bCat-KO 88.0 and PTEN del growth 95.1.
Screening Brc1ccc2ncnc(NCc3ccco3)c2c1 returned H69AR growth 86K 54.9, HUVEC inhibit 69.5, Lung fibro prol 94.9, HCT116 bCat-KO 59.5 and PTEN del growth 57.7.
For CC(C)(C)c1ccc(S(=O)(=O)Nc2cccc(C3OCCCO3)c2)cc1 the results were HCT116 bCat-KO 86.4 and PTEN del growth 87.1.
For CC1=C(C(=O)Nc2ccc([N+](=O)[O-])cc2)C(c2cccc(C(F)(F)F)c2)NC(=S)N1c1ccccc1 (configuration not stated) the results were HCT116 bCat-KO 1.4* and PTEN del growth 1.9*.

Assay outcomes: PubChem BioAssay, SRMLSC
